Measurements as given in paper PMC4196235 (mBio, 2014).
Values after ≈ are worked out from the molar mass of the structure shown.

Legend:
[1] = test system: hybrid bacterial ribosomes carrying the cytoplasmic A site; experiment: cell-free translation assay, cytosolic hybrid ribosomes; format: biochemical, Homo sapiens; conditions: firefly luciferase synthesis, mean ± SD, triplicate
How it was run: (§1)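 Hybrid 70S ribosomes purified from recombinant Mycobacterium smegmatis strains derived from a ΔrrnB single-rRNA-operon strain. Reactions contained 0.25 µM ribosomes, 4 µg firefly luciferase mRNA, 40% (vol/vol) M. smegmatis S100 extract, 200 µM amino acids and 0.4 mg/ml tRNAs, with S30 premix as energy source. Serially diluted test compound added; 37°C for 35 min, stopped on ice. Luciferase luminescence read; IC50 from dose-response curves; mean ± SD, triplicate.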

[2] = test system: hybrid bacterial ribosomes carrying the mitochondrial A site; experiment: cell-free translation assay, mitochondrial hybrid ribosomes; format: biochemical, Homo sapiens; conditions: firefly luciferase synthesis, mean ± SD, triplicate
How it was run: as §1

[3] = test system: hybrid bacterial ribosomes carrying the mitochondrial mutant A1555G deafness A site; experiment: cell-free translation assay, mitochondrial deafness hybrid ribosomes; format: biochemical, Homo sapiens; conditions: firefly luciferase synthesis, mean ± SD, triplicate
How it was run: as §1

[4] = test system: rabbit reticulocyte ribosomes; experiment: in vitro translation in rabbit reticulocyte lysate; format: biochemical; conditions: firefly luciferase synthesis, mean ± SD, triplicate
How it was run: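 Cell-free translation in rabbit reticulocyte lysate with firefly luciferase mRNA and serially diluted test compound. Incubated 37°C for 35 min, stopped on ice, then luciferase luminescence measured. IC50 is the concentration halving functional luciferase synthesis, taken from dose-response curves; mean ± SD, triplicate.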

[5] = test system: Staphylococcus aureus (MRSA) isolates; experiment: MIC by broth microdilution, clinical isolates; format: cell-based
How it was run: (§2)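 Clinical isolates from a university diagnostic microbiology department. MIC determined by broth microdilution in microtiter plates, incubated overnight.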

[6] = test system: Escherichia coli isolates; experiment: MIC by broth microdilution, clinical isolates; format: cell-based
How it was run: as §2

S. aureus MRSA AG041 = experiment: neutropenic murine model of Staphylococcus aureus septicemia; format: in vivo; conditions: at the highest dose tested; subcutaneous (Fig. 2C and F)
[7] = test system: mitochondrial A1555G mutant hybrid ribosomes; experiment: ribosomal damage index, mitochondrial A1555G mutant hybrid; format: biochemical, Homo sapiens; conditions: 1/IC50 × misreading at IC50/misreading in the absence of the drug × 100
How it was run: (§3)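 Misreading gain-of-function assay: firefly luciferase mRNA with His245 CAC replaced by near-cognate Arg245 CGC, alongside wild-type firefly mRNA, translated in vitro with renilla luciferase mRNA as internal control. Misreading is the mutant firefly/renilla ratio relative to the wild-type firefly/renilla ratio.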

[8] = test system: recombinant bacterial ribosomes with point mutation G1491C in the A site; experiment: cell-free ribosomal translation assay, G1491C mutant; format: biochemical, Mycobacterium smegmatis
How it was run: (§4)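 Purified 70S hybrid ribosomes, wild-type or carrying the single A-site point mutation, came from M. smegmatis strains with a single rRNA operon. Each was translated with firefly luciferase mRNA, 40% (vol/vol) M. smegmatis S100 extract, amino acids, 0.4 mg/ml tRNAs and S30 premix energy, plus serially diluted test compound, for 35 min at 37°C. Luciferase luminescence gave IC50s (triplicate means ± SD), expressed as mutant/wild-type IC50 ratio.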

[9] = test system: recombinant bacterial ribosomes with point mutation A1408G in the A site; experiment: cell-free ribosomal translation assay, A1408G mutant; format: biochemical, Mycobacterium smegmatis
How it was run: as §4

[10] = test system: rabbit reticulocyte ribosomes; experiment: ribosomal damage index, native cytosolic eukaryotic ribosomes; format: biochemical; conditions: 1/IC50 × misreading at IC50/misreading in the absence of the drug × 100
How it was run: as §3

[11] = test system: mitochondrial hybrid ribosomes; experiment: ribosomal damage index; format: biochemical, Homo sapiens; conditions: 1/IC50 × misreading at IC50/misreading in the absence of the drug × 100
How it was run: as §3

[12] = test system: cytosolic hybrid ribosomes; experiment: ribosomal damage index, cytosolic hybrid; format: biochemical, Homo sapiens; conditions: 1/IC50 × misreading at IC50/misreading in the absence of the drug × 100
How it was run: as §3

outer hair cells = experiment: quantification of outer hair cell loss in cochlear surface preparations; format: in vivo; conditions: guinea pig, 140 mg/kg, 14 days
How it was run: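 Guinea pigs dosed subcutaneously once daily for 14 days. After the final ABR (3 weeks post-treatment), cochleae were split into apical, middle and basal segments. Segments were permeabilized in 3% Triton X-100 for 30 min at RT, washed in PBS and stained with rhodamine phalloidin (1:100) for 1 h at RT. Consecutive 0.19-mm fields from the apex were scored blind for missing outer hair cells against a normative database.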

[13] = general toxicity in the guinea pig chronic ototoxicity study; format: in vivo
How it was run: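 Male Hartley guinea pigs, about 200 g initially, acclimated 1 week. […] Animals were followed for death and body weight through the study, which included ABR testing before treatment and 3 weeks after treatment ended.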

Q: With `NC[C@@H]1O[C@H](O[C@H]2[C@@H](O)[C@H](O[C@@H]3[C@@H](O)[C@H](N)C[C@H](N)[C@H]3O[C@H]3O[C@@H]4CO[C@@H](CCc5ccccc5)O[C@H]4[C@H](O)[C@H]3N)O[C@@H]2CO)[C@H](N)[C@@H](O)[C@@H]1O` [4′,6′-O-(3-Phenylpropylidene) paromomycin] as the molecule, how does the “IC50 with eukaryotic A sites in the ribosome: Cytosolic wild-type” value (from here on “IC50 … Cytosolic wild-type”) [1] read?
A: Its value is 150.5 ± 28.0 µg/mL.

Q: What about the “IC50 with eukaryotic A sites in the ribosome: Mitochondrial wild-type” value (“IC50 … Mitochondrial wild-type” for short) [2] of the same molecule?
A: Its value is 305.7 ± 74.1 µg/mL.

Q: And the “IC50 with eukaryotic A sites in the ribosome: Mitochondrial mutant A1555G” value (“IC50 … Mitochondrial mutant A1555G” for short) [3]?
A: Its value is 126.9 ± 54.4 µg/mL.

Q: Which “IC50 with eukaryotic A sites in the ribosome: Rabbit reticulocytes” value [4] does the source give for `NC[C@@H]1O[C@H](O[C@H]2[C@@H](O)[C@H](O[C@@H]3[C@@H](O)[C@H](N)C[C@H](N)[C@H]3O[C@H]3O[C@H](CO)C[C@H](O)[C@H]3N)O[C@@H]2CO)[C@H](N)[C@@H](O)[C@@H]1O` [4′ Deoxy paromomycin] here?
A: The value was 17.3 ± 4.2 µg/mL.

Q: What about the “IC50 … Cytosolic wild-type” value [1] of the same molecule?
A: Its value is 28.4 ± 13.8 µg/mL.

Q: What about the “IC50 … Mitochondrial wild-type” value [2] of the same molecule?
A: Its value is 74.1 ± 12.4 µg/mL.

Q: What about the “IC50 … Mitochondrial mutant A1555G” value [3] of the same molecule?
A: Its value is 24.2 ± 10.5 µg/mL.

Q: Which results are given for `NC[C@@H]1O[C@H](O[C@H]2[C@@H](O)[C@H](O[C@@H]3[C@@H](O)[C@H](N)C[C@H](N)[C@H]3O[C@H]3O[C@H](CO)[C@@H](O)[C@H](O)[C@H]3N)O[C@@H]2CO)[C@H](N)[C@@H](O)[C@@H]1O` [Paromomycin]?
A: MIC ([5]; S. aureus (MRSA) clinical isolate AG 038): 4 µg/mL (≈ 6.5 µM); MIC ([5]; S. aureus (MRSA) clinical isolate AG 039): > 256 µg/mL; MIC ([5]; S. aureus (MRSA) clinical isolate AG 042): > 256 µg/mL; MIC ([5]; S. aureus (MRSA) clinical isolate AG 044): 4 to 8 µg/mL (≈ 6.5 to 13 µM); MIC ([5]; S. aureus (MRSA) clinical isolate AG 045): 4 µg/mL (≈ 6.5 µM); MIC ([6]; E. coli clinical isolate AG 001): 16 to 32 µg/mL (≈ 26 to 52 µM); MIC ([6]; E. coli clinical isolate AG 002): 8 to 16 µg/mL (≈ 13 to 26 µM); MIC ([6]; E. coli clinical isolate AG 003): 8 to 16 µg/mL (≈ 13 to 26 µM); MIC ([6]; E. coli clinical isolate AG 055): 8 to 16 µg/mL (≈ 13 to 26 µM); IC50 with eukaryotic A sites in the ribosome: Rabbit reticulocytes [4]: 9.55 ± 4.94 µg/mL; IC50 with eukaryotic A sites in the ribosome: Cytosolic wild-type [1]: 9.89 ± 2.73 µg/mL; bacterial burden in the kidney (S. aureus MRSA AG041): below detectable limits; Ribosomal damage index: Mitochondrial mutant A1555G [7]: 125.0; ratio of the IC50 for the C1491 mutant ribosomes to the IC50 for the wild-type ribosomes [8]: 520; ratio of the IC50 for the G1408 mutant ribosomes to the IC50 for the wild-type ribosomes [9]: 13; Ribosomal damage index: Rabbit ribosomes [10]: 120.0; IC50 with eukaryotic A sites in the ribosome: Mitochondrial wild-type [2]: 50.66 ± 13.33 µg/mL; Ribosomal damage index: Mitochondrial wild-type [11]: 5.0; IC50 with eukaryotic A sites in the ribosome: Mitochondrial mutant A1555G [3]: 5.77 ± 2.32 µg/mL; Ribosomal damage index: Cytosolic wild-type [12]: 40.0

Q: With `NCC1OC(OC2C(CO)OC(OC3C(O)C(N)CC(N)C3OC3OC(CO)C(OCCCc4ccccc4)C(O)C3N)C2O)C(N)C(O)C1O` (stereo not shown) [4′-O-(3-Phenylpropyl) paromomycin] as the molecule, how does the “IC50 … Cytosolic wild-type” value [1] read?
A: Its value is 268.57 ± 54.97 µg/mL.

Q: What about the “IC50 … Mitochondrial wild-type” value [2] of the same molecule?
A: The value was 49.85 ± 15.39 µg/mL.

Q: What about the “IC50 … Mitochondrial mutant A1555G” value [3] of the same molecule?
A: The value was 105.68 ± 39.23 µg/mL.

Q: For `CNC(C)C1CCC(N)C(OC2C(N)CC(N)C(OC3OCC(C)(O)C(NC)C3O)C2O)O1` (stereo not shown) [Gentamicin], which “loss of outer hair cells in cochleae” value (outer hair cells) is on record?
A: The value was “steep rise of hair cell loss from the middle cochlea to complete loss at the base”.

Q: And the “loss of outer hair cells in cochleae” value (outer hair cells; listed as gentamicin)?
A: Its value is “extensive loss of outer hair cells”.

Q: And the “signs of general toxicity” value ([13]; doses below 160 mg/kg)?
A: Its value is “significant weight loss”.

Q: What about the “signs of general toxicity” value ([13]; doses exceeding 160 mg/kg) of the same molecule?
A: The value was “death”.
